Results reported in ChEMBL document CHEMBL1139582, “Interaction of chiral MS-245 analogs at h5-HT6 receptors” (Bioorg Med Chem Lett, 2005).

Target: 5-hydroxytryptamine receptor 6 (Homo sapiens, UniProt P50406)
Assay: Binding affinity against h5-HT6 receptor transiently expressed in HEK293 cells
Format: cell-based
How it was run: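 Harvested transfected cells 72 h post-transfection (medium changed at 24 h; dialyzed serum added 24 h later to remove 5-HT), washed in PBS pH 7.40, stored frozen at -80 °C. Competition binding at room temperature, 90 min, in 50 mM Tris-Cl, 10 mM MgCl2, 0.1 mM EDTA pH 7.40 with [3H]LSD 1 nM final; 10 µM clozapine defines nonspecific binding.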

Chain of 5-hydroxytryptamine receptor 6 (P50406 whole entry): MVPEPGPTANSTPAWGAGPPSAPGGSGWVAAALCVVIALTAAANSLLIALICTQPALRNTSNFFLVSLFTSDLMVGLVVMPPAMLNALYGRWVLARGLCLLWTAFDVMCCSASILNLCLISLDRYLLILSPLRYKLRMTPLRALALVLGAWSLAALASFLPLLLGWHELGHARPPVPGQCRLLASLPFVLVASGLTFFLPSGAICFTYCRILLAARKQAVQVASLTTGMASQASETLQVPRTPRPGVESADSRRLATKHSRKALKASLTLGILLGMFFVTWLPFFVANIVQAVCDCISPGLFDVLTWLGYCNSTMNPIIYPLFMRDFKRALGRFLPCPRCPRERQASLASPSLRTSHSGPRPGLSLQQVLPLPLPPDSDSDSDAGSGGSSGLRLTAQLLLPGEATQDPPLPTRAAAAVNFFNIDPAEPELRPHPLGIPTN

Compound	Ki [nM]
CN1CCC[C@@H]1Cn1cc(Cc2ccccc2)c2ccccc21	9.9
c1ccc2c(C[C@@H]3CCCN3)c[nH]c2c1	2400
CN(C)CCc1cn(S(=O)(=O)c2ccccc2)c2ccccc12	4
O=S(=O)(c1ccccc1)n1cc(C[C@H]2CCCN2)c2ccccc21	7.8
c1ccc2c(C[C@H]3CCCN3)c[nH]c2c1	60
CN1CCC[C@@H]1Cc1c[nH]c2ccccc12	640
CN1CCC[C@@H]1Cc1cn(S(=O)(=O)c2ccccc2)c2ccccc12	0.3
CN1CCC[C@H]1Cc1c[nH]c2ccccc12	9.1
CN1CCC[C@H]1Cc1cn(S(=O)(=O)c2ccccc2)c2ccccc12	1.7
CN1CCC[C@H]1Cn1cc(Cc2ccccc2)c2ccccc21	29
O=S(=O)(c1ccccc1)n1cc(C[C@@H]2CCCN2)c2ccccc21	46
